Test results reported in PMC10603355 (Journal for Immunotherapy of Cancer, 2023).

Columns and labels:
[1] = test system: splenocytes of HHDII/DR1 mice (T-cell IFNγ response); experiment: IFNγ ELISpot on splenocytes of peptide-immunized HLA-A2 transgenic; type: in vivo, mouse; conditions: for IFNγ response after immunization with wt peptide: HHDII/DR1 mice, tested against wt or Hcit peptides (figure 2B); for Modification specificity of IFNγ response (Hcit versus wt peptide): HHDII/DR1 and HHDII mice immunized with long Hcit peptide (figure 2A); for Effect of CD4 or CD8 blocking antibody on IFNγ response, ex vivo: HHDII/DR1 mice immunized with long Hcit peptide, 20 µg/mL anti-CD4 or anti-CD8 (figure 1C)
Summary of the method: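 HHDII/DR1 or HHDII mice get 25 µg peptide s.c. (stock 1 mg/mL in 20% DMSO/PBS) with 5 µg each CpG ODN 1826 and monophosphoryl lipid A in PBS on days 1, 8 and 15. Spleens taken day 21. 5×10^5 splenocytes/well in quadruplicate are restimulated with peptide for 40 h at 37°C, 5% CO2. IFNγ spots are counted automatically and reported as mean spots/million splenocytes per mouse; n=3 per group.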

HLA-A2 on T2 cells = experiment: T2 binding assay; type: cell-based, human; conditions: different peptide concentrations; three independent experiments (figure 3C,D)
Summary of the method: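 T2 cells (2×10^6/mL) are incubated overnight at 37°C with peptide (dilutions prepared at 400, 40 and 4 µg/mL before mixing) and recombinant human β2-microglobulin (prepared at 800 ng/mL). Brefeldin A is added for 1 h before anti-HLA-A2 FITC staining and flow cytometry. Binding is taken as median fluorescence intensity; three independent experiments, two-way ANOVA.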

B16 HHDII melanoma cells = experiment: In vivo antitumor study, B16 HHDII tumor in HHDII mice; conditions: aggressive mouse B16 melanoma model, peptide vaccination
Summary of the method: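 HHDII mice receive 5×10^4 B16 HHDII cells s.c. on day 1, then peptide plus CpG/MPLA adjuvant on days 4, 8 and 11. In depletion arms, anti-CD4 (GK1.5) or anti-CD8 (2.43) is given i.p., 500 µg day 4 and 300 µg days 8 and 11. Tumours are checked twice weekly, with euthanasia near 15 mm diameter; n=5–10 per group.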

Row | Substance | IFNγ response after immunization with wt peptide [1] | Modification specificity of IFNγ response (Hcit versus wt peptide) [1] | Effect of CD4 or CD8 blocking antibody on IFNγ response, ex vivo [1] | further results
1 | Aldo 204–219wt: wild type (native) long aldolase A peptide (YVTEKVLAAVYKALSD; UniProt P04075 204-219, looked up, fragment) | failed to stimulate detectable IFNγ immune responses | – | – | –
2 | Cyk8 112–132wt: wild type (native) long cytokeratin 8 peptide (LEQQNKMLETKWSLLQQQKTA; UniProt P05787 112-132, looked up, fragment) | failed to stimulate detectable IFNγ immune responses | – | – | –
3 | LEQQN-Hcit-MLET- Hcit-WSLLQQQ- Hcit-T [Cyk8 112-132Hcit] | – | strong modification specific responses | either anti-CD8 or anti-CD4 antibody significantly reduced the immune response | –
4 | VLAAVY-Hcit-AL [Aldo 209-217Hcit] | – | – | – | IFNγ response to short peptide in mice immunized with the long Hcit peptide ([1]; HHDII/DR1 mice immunized with Aldo 204-219Hcit or Cyk8 112-132Hcit (figure 2C)): strong responses; HLA-A2 binding affinity of Hcit peptide compared with corresponding wt peptide (HLA-A2 on T2 cells): higher binding affinity; survival (B16 HHDII melanoma cells): at least 50%
5 | YVTE-Hcit-VLAAVY-Hcit-ALSD [Aldo 204-219Hcit] | – | strong modification specific responses | not affected by either of the blocking antibody | –
